Results on 14 molecules are retold here after ChEMBL document CHEMBL1157363, “Inhibition of isolated Mycobacterium tuberculosis fatty acid synthase I by pyrazinamide analogs” (Antimicrob Agents Chemother, 2007).

Active and inactive are the calls of the source. The calls are words filed in the database; no cut-off is given here.

For experiment [1], the system named is Mycobacterium tuberculosis. The experiment can be described thus: Inhibition of Mycobacterium tuberculosis fatty acid synthase 1 expressed in Mycobacterium smegmatis mc2 2700 assessed as [2-14C]]malonyl-CoA incorporation into fatty acid at 6000 uM.
The subject of experiment [2] is Mycobacterium tuberculosis. As to the kind of experiment: Inhibition of Mycobacterium tuberculosis fatty acid synthase 1 expressed in Mycobacterium smegmatis mc2 2700 assessed as [2-14C]]malonyl-CoA incorporation into fatty acid at 3000 uM.
The test system of experiment [3] is Mycobacterium tuberculosis. The experiment can be described thus: Inhibition of Mycobacterium tuberculosis fatty acid synthase 1 expressed in Mycobacterium smegmatis mc2 2700 assessed as NADPH oxidation by spectrophotometry. The essentials: (§1)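 Purified Mtb FASI (from M. smegmatis Δfas1 attB::Mtb fas1, ammonium sulfate, DE52, gel filtration), 1–3 μg in 1 ml: 50 μM acetyl-CoA, 40 μM malonyl-CoA, 100 μM NADPH, 5 mM DTT, 400 mM potassium phosphate pH 7.4; inhibitor in DMSO (≤0.05 ml/ml). Linear A340 decrease over 10 min at 37°C; IC50 from Dixon plot x-intercept at 100 μM NADPH.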

The nature of experiment [4]: Inhibition of Mycobacterium tuberculosis fatty acid synthase 1 expressed in Mycobacterium smegmatis mc2 2700 assessed as NADPH oxidation at 100 uM of NADPH by spectrophotometry. The essentials: as §1
The test system of experiment [5] is Mycobacterium tuberculosis. The experiment can be described thus: Inhibition of Mycobacterium tuberculosis fatty acid synthase 1 expressed in Mycobacterium smegmatis mc2 2700 assessed as NADPH oxidation upto 100 mM by spectrophotometry. The gist of the method: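 NADPH oxidation by purified Mtb FASI (1–3 μg/ml), 50 μM acetyl-CoA, 40 μM malonyl-CoA, 100 μM NADPH, 5 mM DTT, 400 mM potassium phosphate pH 7.4, 37°C, A340 decrease over 10 min; inhibitor added from DMSO at up to 100 mM, percent inhibition read.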

Experiment [6] can be described thus: Inhibition of Mycobacterium tuberculosis fatty acid synthase 1 expressed in Mycobacterium smegmatis mc2 2700 assessed as NADPH oxidation using variable concentration of NADPH by spectrophotometry.

Take `O=C(O)c1cnccn1`: the figures for the inhibition in experiment [1] and in experiment [2] were 37% and 6%, respectively. The Activity result in experiment [3] was “Dose-dependent effect”.

Consider `CC(C)(C)NC(=O)c1cnc(Cl)cn1`, for which the IC50 in experiment [4] came out at 8.7 µM.

Turning to `NC(=O)c1ccccc1`, in experiment [5], the inhibition is 15%.

With `CCCOC(=O)c1cnccn1`, the figures for the inhibition in experiment [1] and in experiment [2] were 37% and 6%, respectively. Further, in experiment [4], the IC50 was 1720 µM.

Regarding `CC(C)(C)OC(=O)c1cnc(F)cn1`, in experiment [4], the IC50 amounted to 4.3 µM.

As for `CC[C@@H](CO)NCCN[C@@H](CC)CO`, in experiment [1], the outcome was inactive.

Turning to `CCCNC(=O)c1cnc(Cl)cn1`, the inhibition turned out to be 37% in experiment [1] and 6% in experiment [2]. Also, in experiment [4], the IC50 turned out to be 8.1 µM.

With `CC(C)(C)OC(=O)c1cnc(Cl)cn1`, the IC50 in experiment [4] was determined as 15.1 µM.

For `NC(=O)c1cnc(Cl)cn1`, the IC50 in experiment [4] came out at 15.1 µM. Besides, in experiment [6], the IC50 is 151 µM and the Ki worked out at 55 µM. Also, the inhibition in experiment [2] is 39%. Also, the Activity result in experiment [3] was “Dose-dependent effect”.

For `CCCOC(=O)c1cnc(Cl)cn1`, the inhibition in experiment [1] came out at 66%. The IC50 in experiment [4] is 5.9 µM.

As to `C/C=C/C/C=C/CCC(=O)[C@H]1O[C@H]1C(N)=O`, in experiment [1], the inhibition was found to be 62%. Moreover, in experiment [2], the result was inactive.

On to `CC(C)(C)OC(=O)c1cnccn1`, for which, in experiment [4], the IC50 is 1360 µM.

On to `CCCOC(=O)c1cnc(F)cn1`, for which, in experiment [1], the inhibition was 66%. Also, the IC50 in experiment [4] stood at 1.5 µM.

Take `NC(=O)c1cnccn1` [PYRAZINAMIDE]: the inhibition in experiment [1] turned out to be 37%; in experiment [2], 6%. Moreover, the IC50 in experiment [4] and in experiment [6] was 8930 µM each time. Further, the inhibition constant (Ki) in experiment [6] was found to be 2570 µM. In addition, the Activity entry in experiment [3] is “Dose-dependent effect”.

The term inhibition denotes the drop in the measured response relative to a control, in per cent. As usually defined, the IC50 is the concentration that gives 50% inhibition. In general, Ki refers to a dissociation constant, usually derived from enzyme kinetics or from competition with a known ligand.
